Experimental findings from ChEMBL document CHEMBL1124369, “Pyrido[3,4-e]-1,2,4-triazines and related heterocycles as potential antifungal agents” (1989) are described below.

In brackets after ≈: the same amount, converted by molar mass. Some results are limits rather than exact numbers.

Experiment [1] concerns Trichophyton rubrum. The experiment in a line: Antifungal activity against Trichophyton rubrum; Range is 64-128. The class given is functional.
The subject of experiment [2] is Candida tropicalis. The experiment in a line: Antifungal activity against Candida tropicalis. Type of experiment: functional. The procedure, abridged:
(§1)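 Agar dilution MIC. Twofold serial drug dilutions in yeast nitrogen base medium with 1% dextrose, 0.15% asparagine and 1.5% agar. Agar surfaces inoculated using a Steers multiple inocula replicator, then incubated at 35 °C for 24-48 h. MIC was recorded as the lowest concentration inhibiting visible growth. Amphotericin B, miconazole and nystatin served as controls.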

The subject of experiment [3] is Candida albicans. Nature of the experiment: Antifungal activity against Candida albicans. Type of experiment: functional. The procedure, abridged:
as §1

The subject of experiment [4] is Candida parapsilosis. The experiment in a line: Antifungal activity against Candida parapsilosis. The conditions noted are these: Lodderomyces parapsilosis. Type of experiment: functional. Summed up:
as §1

For experiment [5], the system named is Trichophyton benhamiae. The experiment in a line: Antifungal activity against Trichophyton mentagrophytes; Range is 64-128. Type of experiment: functional, trychophyton mentagrophytes. The procedure, abridged: as §1
Experiment [6] deals with Aspergillus niger. The experiment in a line: Antifungal activity against Aspergillus niger. Type of experiment: functional. The procedure, abridged: as §1
The test system of experiment [7] is Kluyveromyces marxianus. Nature of the experiment: Antifungal activity against Candida pseudotropicalis. The class given is functional. Summed up: as §1
Experiment [8] has as its system Mucor fragilis. The experiment in a line: Antifungal activity against Mucor fragilis. The class given is functional. Summed up: as §1
The test system of experiment [9] is Aspergillus niger. The experiment in a line: Antifungal activity against Aspergillus niger; Range is 32-64. Type of experiment: functional. Summed up: as §1
Experiment [10] concerns Candida albicans. Nature of the experiment: Antifungal activity against Candida stellatoidea. Type of experiment: functional. The procedure, abridged:
as §1

The subject of experiment [11] is Diutina rugosa. The experiment in a line: Antifungal activity against Candida rugosa. The class given is functional. Summed up:
as §1

Experiment [12] concerns Candida tropicalis. Nature of the experiment: Antifungal activity against Candida tropicalis; Range is 8-16. Type of experiment: functional. Summed up: as §1
Experiment [13] has as its system Aspergillus niger. The experiment in a line: Antifungal activity against Aspergillus niger; Range is 16-32. Type of experiment: functional. Summed up: as §1
Experiment [14] relates to Trichophyton benhamiae. The experiment in a line: Antifungal activity against Trichophyton mentagrophytes. The class given is functional, trychophyton mentagrophytes. Summed up:
as §1

The test system of experiment [15] is Trichophyton rubrum. The experiment in a line: Antifungal activity against Trichophyton rubrum; Range is 1-2. Type of experiment: functional. Summed up: as §1
Experiment [16] relates to Trichophyton rubrum. The experiment in a line: Antifungal activity against Trichophyton rubrum. Type of experiment: functional. Summed up:
as §1

The test system of experiment [17] is Trichophyton rubrum. Nature of the experiment: Antifungal activity against Trichophyton rubrum; Range is 2-4. The class given is functional. The procedure, abridged:
as §1

In experiment [18] the test system is Trichophyton rubrum. The experiment in a line: Antifungal activity against Trichophyton rubrum; Range is 8-32. The class given is functional.
The subject of experiment [19] is Trichophyton benhamiae. Nature of the experiment: Antifungal activity against Trichophyton mentagrophytes; Range is 32-64. Type of experiment: functional, trychophyton mentagrophytes. Summed up:
as §1

For experiment [20], the system named is Candida albicans. The experiment in a line: Antifungal activity against Candida albicans; Range is 8-16. The class given is functional. The procedure, abridged: as §1
Experiment [21] relates to Aspergillus niger. Nature of the experiment: Antifungal activity against Aspergillus niger; Range is 64-128. The class given is functional. The procedure, abridged: as §1

On to `CC1(C)N=Nc2c(cnc3ccccc23)N1`, for which the minimal inhibitory concentration (MIC) in experiment [1] worked out at 64 µg/mL (≈ 302 µM); in [2], 128 µg/mL (≈ 603 µM); in experiment [3], 128 µg/mL (≈ 603 µM); in experiment [4], 128 µg/mL (≈ 603 µM); in experiment [5], 64 µg/mL (≈ 302 µM); in [6], 128 µg/mL (≈ 603 µM). In experiment [7], this molecule showed an MIC of 128 µg/mL (≈ 603 µM).

`c1cnc(-c2nnc3ccncc3n2)cn1`: the MIC in [8] came out at 64 µg/mL (≈ 304 µM); in experiment [9] it was 32 µg/mL (≈ 152 µM); in experiment [2] it was 64 µg/mL (≈ 304 µM); in experiment [3], 64 µg/mL (≈ 304 µM); in experiment [10], 64 µg/mL (≈ 304 µM); in experiment [11] it was 64 µg/mL (≈ 304 µM). The same molecule gave an MIC in experiment [7] of 32 µg/mL (≈ 152 µM).

As to `Fc1cccc(-c2nnc3ccncc3n2)c1`, the MIC amounted to 16 µg/mL (≈ 70.7 µM) in experiment [8]; 8 µg/mL (≈ 35.4 µM) in [12]; 16 µg/mL (≈ 70.7 µM) in experiment [3]; 32 µg/mL (≈ 141 µM) in experiment [10]; 16 µg/mL (≈ 70.7 µM) in experiment [4]; 16 µg/mL (≈ 70.7 µM) in [13]. Also, the MIC in experiment [11] worked out at 16 µg/mL (≈ 70.7 µM); in experiment [14], 4 µg/mL (≈ 17.7 µM); in experiment [15] it was 1 µg/mL (≈ 4.42 µM); in experiment [7], 8 µg/mL (≈ 35.4 µM).

Turning to `Cc1nnc2c(cnc3ccccc32)n1`, the MIC amounted to 32 µg/mL (≈ 163 µM) in [16]; 32 µg/mL (≈ 163 µM) in [2]; 32 µg/mL (≈ 163 µM) in experiment [3]; 32 µg/mL (≈ 163 µM) in experiment [4]; 16 µg/mL (≈ 81.5 µM) in [13]; 32 µg/mL (≈ 163 µM) in experiment [14]. The MIC in experiment [7] stood at 32 µg/mL (≈ 163 µM).

For the molecule `Cc1nc(C)c2nc(-c3ccc(F)cc3)nnc2c1N`, the MIC in experiment [8] is 128 µg/mL (≈ 475 µM); in [16], 128 µg/mL (≈ 475 µM); in [2], above 128 µg/mL; in experiment [3] it was above 128 µg/mL; in experiment [10], above 128 µg/mL; in experiment [4], above 128 µg/mL. For the same molecule, the figures for the MIC in experiment [11], in [14] and in experiment [6] were above 128 µg/mL, 128 µg/mL (≈ 475 µM) and above 128 µg/mL, respectively.

Consider `Fc1ccccc1-c1nnc2ccncc2n1`, for which the MIC in [8] was 64 µg/mL (≈ 283 µM); in experiment [2], 32 µg/mL (≈ 141 µM); in [3], 32 µg/mL (≈ 141 µM); in experiment [10], 32 µg/mL (≈ 141 µM); in experiment [4], 32 µg/mL (≈ 141 µM); in [17], 2 µg/mL (≈ 8.84 µM). The MIC in [11] turned out to be 16 µg/mL (≈ 70.7 µM); in experiment [14] it was 8 µg/mL (≈ 35.4 µM); in experiment [6] it was 16 µg/mL (≈ 70.7 µM); in experiment [7], 32 µg/mL (≈ 141 µM).

As to `Cc1nnc2ncccc2n1`, the MIC in [9] worked out at 32 µg/mL (≈ 219 µM); in experiment [16], 128 µg/mL (≈ 876 µM); in [2], 128 µg/mL (≈ 876 µM); in [3], 128 µg/mL (≈ 876 µM); in [4] it was 64 µg/mL (≈ 438 µM); in [14], 128 µg/mL (≈ 876 µM). The lowest concentration to inhibit growth in experiment [7] (MIC) was 128 µg/mL (≈ 876 µM).

For `CCCCCCCCCCCCCCCCCc1nnc2ccncc2n1`, the MIC was 128 µg/mL (≈ 345 µM) in experiment [8]; 128 µg/mL (≈ 345 µM) in experiment [2]; 128 µg/mL (≈ 345 µM) in [3]; above 128 µg/mL in experiment [10]; above 128 µg/mL in experiment [11]; 128 µg/mL (≈ 345 µM) in [6]. The molecule further returned an MIC in [7] of 128 µg/mL (≈ 345 µM).

As for `CC1N=Nc2ncccc2N1` (stereo unspecified), the minimal inhibitory concentration (MIC) in experiment [9] was 32 µg/mL (≈ 216 µM); in experiment [18], 8 µg/mL (≈ 54 µM); in experiment [2] it was 64 µg/mL (≈ 432 µM); in [3], 64 µg/mL (≈ 432 µM); in experiment [4] it was 64 µg/mL (≈ 432 µM); in [19], 32 µg/mL (≈ 216 µM). Besides, in [7], the MIC stood at 64 µg/mL (≈ 432 µM).

For `c1cnc2nncnc2c1`, the MIC in experiment [16] worked out at 32 µg/mL (≈ 242 µM); in experiment [2], 64 µg/mL (≈ 484 µM); in [3], 64 µg/mL (≈ 484 µM); in [4], 32 µg/mL (≈ 242 µM); in [13], 16 µg/mL (≈ 121 µM); in experiment [14], 32 µg/mL (≈ 242 µM). Moreover, in [7], inhibition of growth (MIC) required 32 µg/mL (≈ 242 µM).

Turning to `c1cc2nnc(C3CCC3)nc2cn1`, the MIC came out at 16 µg/mL (≈ 85.9 µM) in [8]; 32 µg/mL (≈ 172 µM) in experiment [2]; 8 µg/mL (≈ 43 µM) in experiment [20]; 32 µg/mL (≈ 172 µM) in experiment [10]; 16 µg/mL (≈ 85.9 µM) in experiment [13]; 32 µg/mL (≈ 172 µM) in experiment [11]. Moreover, the MIC in experiment [7] came out at 16 µg/mL (≈ 85.9 µM).

For `c1ccc(-c2ccc(-c3nnc4ccncc4n3)cc2)cc1`, the MIC in experiment [8] is 128 µg/mL (≈ 450 µM); in experiment [2], 128 µg/mL (≈ 450 µM); in experiment [21], 64 µg/mL (≈ 225 µM); in experiment [3], 128 µg/mL (≈ 450 µM); in experiment [10], above 128 µg/mL; in experiment [11], above 128 µg/mL. Further, the MIC in experiment [7] came out at 128 µg/mL (≈ 450 µM).

With `c1ccc2nc(-c3nnc4ccncc4n3)cnc2c1`, the MIC in [8] was 32 µg/mL (≈ 123 µM); in experiment [2], 8 µg/mL (≈ 30.7 µM); in [3], 8 µg/mL (≈ 30.7 µM); in experiment [10], 32 µg/mL (≈ 123 µM); in experiment [11], 32 µg/mL (≈ 123 µM); in experiment [6], 32 µg/mL (≈ 123 µM). This molecule displayed an MIC in experiment [7] of 8 µg/mL (≈ 30.7 µM).

Consider `c1ccc2c3c(cnc2c1)NC1(CCCCC1)N=N3`, for which the MIC in experiment [16] is 64 µg/mL (≈ 254 µM); in experiment [2] it was 128 µg/mL (≈ 507 µM); in experiment [3], 128 µg/mL (≈ 507 µM); in [4] it was 128 µg/mL (≈ 507 µM); in experiment [14], 64 µg/mL (≈ 254 µM); in experiment [6] it was 128 µg/mL (≈ 507 µM). In addition, inhibition of growth in experiment [7] (MIC) required 128 µg/mL (≈ 507 µM).

As usually defined, the MIC is the lowest concentration found to suppress growth. A low value points to inhibition by little substance.
